Bioassay records: PubChem BioAssay, several laboratories
Most compounds without a hit are left out; they make up all but 1.5% or so of the library.
GASC-1 inh: inhibitors of human GASC-1 (JMJD2C) demethylase | AID 2099 | GST-JMJD2C(1-420) H3K9me3 demethylation, DELFIA europium | Q9H3R0 | inhibition, % at 2.35 µM | hit rate 0.069% among 330,000;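 active = more than half of a compound's replicate wells show inhibition beyond 50%, single wells judged on their own value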;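 also: signal counts dimethyl H3K9 product captured on neutravidin plate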
NR2E3 ag-1: agonists of human NR2E3 nuclear receptor | hit rate 0.35% among 360,000 | CHO-S Gal4-NCOR/VP16-NR2E3 two-hybrid, luciferase | inhibition of corepressor binding, % at 3.98 µM | Q9Y5X4;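 active = inhibition above the mean of all tested compounds plus 3 SD, cut at about 70% in these data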;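 also: higher means lower luciferase signal from less NR2E3 corepressor binding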
Target sequence (Q9Y5X4 whole entry, looked up, the tested form may be a part): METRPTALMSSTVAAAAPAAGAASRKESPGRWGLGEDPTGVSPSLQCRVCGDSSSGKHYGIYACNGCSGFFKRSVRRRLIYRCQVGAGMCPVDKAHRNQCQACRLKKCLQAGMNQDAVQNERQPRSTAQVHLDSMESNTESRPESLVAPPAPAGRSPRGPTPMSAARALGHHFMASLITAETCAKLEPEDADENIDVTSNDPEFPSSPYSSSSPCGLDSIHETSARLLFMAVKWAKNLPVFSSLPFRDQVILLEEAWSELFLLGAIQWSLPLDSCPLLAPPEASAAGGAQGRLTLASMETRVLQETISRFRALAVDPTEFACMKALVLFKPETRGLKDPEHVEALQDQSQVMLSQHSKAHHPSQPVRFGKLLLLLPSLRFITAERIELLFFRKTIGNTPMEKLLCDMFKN
NR2E3 ag-2: activates human photoreceptor nuclear receptor NR2E3 | Q9Y5X4 | GST-NR2E3/biotin-RetCOR TR-FRET, 1536-well | inhibition of corepressor binding, % at 4.78 µM | hit rate 0.12% among 320,000 | AID 2300;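 active = percent inhibition above the cutoff of mean plus 3 SD of all tested compounds, set per screening campaign, cut at about 20% in these data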
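Material: NR2E3–RetCOR corepressor complex / Incubation: Compound–protein incubation for 5 h at 4 °C / Dosing: compound at 4.8 µM, single dose / Detection: time-resolved FRET / Benchmarks: high control biotin, low control 0.6% DMSO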
697 NFkB inh: inhibitors of the PMA/ionomycin-induced NF-kB reporter in 697 B cells; hit rate 0.33% among 330,000; AID 435022; 697 B-cell NF-kB luciferase reporter, 16 h; inhibition, % at 4 µM; in the data active = inhibition above about 35%
Jurkat NFkB inh: lowers PMA/ionomycin-induced NF-kB signal in Jurkat cells. PMA/ionomycin-induced NF-kB luciferase reporter, luminescence. inhibition, % at 4 µM. hit rate 0.53% among 330,000. AID 435003; in the data active = inhibition above about 50%
GalR3 antag: antagonists of human GalR3; O60755; hit rate 0.44% among 360,000; HEK293 GalR3-CNG cAMP membrane potential fluorescence; galR3 body fused to GalR1 C-terminus; AID 651719; inhibition, % at 3 µM;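 active = inhibition above the screen-wide average plus 3 SD, cut at about 13% in these data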;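 also: forskolin and galanin both at EC90 stimulate the cells; cAMP rise reported by CNG channel membrane potential dye signal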
Target sequence (O60755 1-299 limits assumed): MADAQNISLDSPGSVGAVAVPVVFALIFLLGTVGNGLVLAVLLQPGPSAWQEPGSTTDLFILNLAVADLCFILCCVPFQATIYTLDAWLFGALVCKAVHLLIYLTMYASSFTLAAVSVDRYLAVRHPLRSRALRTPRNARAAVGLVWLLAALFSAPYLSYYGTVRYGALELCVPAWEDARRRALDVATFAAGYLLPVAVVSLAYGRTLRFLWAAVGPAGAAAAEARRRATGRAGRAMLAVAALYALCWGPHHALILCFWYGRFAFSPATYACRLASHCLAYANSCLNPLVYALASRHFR
Jurkat NFkB conf: lowers PMA/ionomycin-induced NF-kB signal in Jurkat cells | AID 435020 | shares compounds with Jurkat NFkB inh | inhibition, % at 4 µM | hit rate 27% among 2,700 | Jurkat NF-kB luciferase, 16 h;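 active = inhibition reaching about 45% at 4 µM in either replicate, limit read from the data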
Numbers stand for hits.

What do the screens show for `COc1ccc2nc(C)cc(Nc3ccc(N4CCN(C)CC4)cc3)c2c1`?
GASC-1 inh: inactive; NR2E3 ag-1: inactive; NR2E3 ag-2: inactive; 697 NFkB inh: inactive; Jurkat NFkB inh: 74; GalR3 antag: inactive; Jurkat NFkB conf: inactive

How did CC(C)C1=CC2C3C(C(C(C)C)=CC(=O)[C@@]3(C)O)C1C(=O)C2(C)O (stereo partly drawn) do in these assays?
GalR3 antag: inactive

How did COc1ccccc1-c1csc2ncnc(Sc3nnnn3C)c12 do in these assays?
GASC-1 inh: inactive; NR2E3 ag-1: inactive; NR2E3 ag-2: inactive; 697 NFkB inh: inactive; Jurkat NFkB inh: inactive; GalR3 antag: inactive

Results for CCN(C(=O)CSc1nnc(-c2ccccc2OC)n1N)c1c(N)n(Cc2ccccc2)c(=O)[nH]c1=O ?
NR2E3 ag-1: inactive; GalR3 antag: inactive

What do the screens show for `CCN=C1NC(c2cccc(F)c2)C(C(=O)OC)=C(C)N1Cc1ccccc1C(F)(F)F` (stereo not drawn)?
GalR3 antag: inactive

Results for COc1ccc2nc(C)cc(N/N=C/c3ccccc3)c2c1 ?
GASC-1 inh: inactive; NR2E3 ag-1: inactive; NR2E3 ag-2: inactive; 697 NFkB inh: inactive; Jurkat NFkB inh: inactive

How did CCOc1ccccc1-c1cc(C(=O)N/N=C/c2cccnc2)c2ccccc2n1 do in these assays?
GASC-1 inh: inactive; NR2E3 ag-1: inactive; NR2E3 ag-2: inactive; 697 NFkB inh: inactive; Jurkat NFkB inh: inactive; GalR3 antag: inactive

How did Nc1ccc(C(=O)OCCCc2nc3cc4ccccc4cc3[nH]2)cc1 do in these assays?
GASC-1 inh: inactive; NR2E3 ag-1: inactive; NR2E3 ag-2: inactive; 697 NFkB inh: inactive; Jurkat NFkB inh: inactive; GalR3 antag: inactive

How did O=S(=O)(Nc1ccccc1)c1ccc(-c2cnc(C3CC3)o2)cc1 do in these assays?
GASC-1 inh: inactive; NR2E3 ag-1: inactive; NR2E3 ag-2: inactive; 697 NFkB inh: inactive; Jurkat NFkB inh: 53; GalR3 antag: inactive; Jurkat NFkB conf: inactive

How did Cc1ccc2c(c1)sc1nc(=O)n(-c3ccccc3)c(=O)n12 do in these assays?
GASC-1 inh: inactive; NR2E3 ag-1: inactive; NR2E3 ag-2: inactive; 697 NFkB inh: inactive; Jurkat NFkB inh: inactive; GalR3 antag: inactive; Jurkat NFkB conf: inactive

What do the screens show for `COc1ccc(N2CC(C(=O)N/N=C/c3ccc([N+](=O)[O-])cc3)CC2=O)cc1` (stereo not drawn)?
GASC-1 inh: inactive; NR2E3 ag-1: inactive; NR2E3 ag-2: inactive; 697 NFkB inh: inactive; Jurkat NFkB inh: inactive; GalR3 antag: inactive

What do the screens show for `CN(c1ccccc1)S(=O)(=O)c1ccc(NC(=O)c2nc(S(C)(=O)=O)ncc2Cl)cc1`?
GASC-1 inh: inactive; NR2E3 ag-1: inactive; NR2E3 ag-2: inactive; 697 NFkB inh: inactive; Jurkat NFkB inh: 53; GalR3 antag: inactive; Jurkat NFkB conf: inactive

What do the screens show for `COc1ccc(C(=O)Nc2nc3ccccc3s2)cc1OC`?
GASC-1 inh: inactive; NR2E3 ag-1: inactive; NR2E3 ag-2: inactive; 697 NFkB inh: inactive; Jurkat NFkB inh: inactive; GalR3 antag: inactive

What do the screens show for `CCOC(=O)c1sc2nccc(OC)c2c1N=CNOC`?
GASC-1 inh: inactive; NR2E3 ag-1: inactive; NR2E3 ag-2: inactive; 697 NFkB inh: inactive; Jurkat NFkB inh: inactive; GalR3 antag: inactive

How did O=C(Nc1ccc([N+](=O)[O-])cc1)c1cc(Cl)sc1Cl do in these assays?
GASC-1 inh: inactive; NR2E3 ag-1: inactive; NR2E3 ag-2: inactive; 697 NFkB inh: inactive; Jurkat NFkB inh: inactive; GalR3 antag: inactive

Results for CC1Cc2ccccc2N1S(=O)(=O)c1cnc[nH]1 (stereo not drawn) ?
GASC-1 inh: inactive; NR2E3 ag-1: inactive; NR2E3 ag-2: inactive; 697 NFkB inh: inactive; Jurkat NFkB inh: inactive; GalR3 antag: inactive

How did Cc1c(C(=O)N2CCN(c3ccc([N+](=O)[O-])cc3)CC2)oc2ccccc12 do in these assays?
NR2E3 ag-1: inactive; NR2E3 ag-2: inactive; 697 NFkB inh: inactive; Jurkat NFkB inh: 51; GalR3 antag: inactive; Jurkat NFkB conf: inactive

What do the screens show for `Clc1ccc(Cn2ncc3c(NCc4ccccc4)ncnc32)cc1`?
GASC-1 inh: inactive; NR2E3 ag-1: inactive; NR2E3 ag-2: inactive; 697 NFkB inh: inactive; Jurkat NFkB inh: 56; GalR3 antag: inactive; Jurkat NFkB conf: inactive

What do the screens show for `O=C(CSc1ncccn1)Nc1cccc(S(=O)(=O)N2CCOCC2)c1`?
GASC-1 inh: inactive; NR2E3 ag-1: inactive; 697 NFkB inh: inactive; Jurkat NFkB inh: inactive; GalR3 antag: inactive

Results for Cc1cc(C)cc(CC(=O)N2CCC2(C)C(=O)NS(=O)(=O)c2cc(C)ccc2F)c1 (stereo not drawn) ?
NR2E3 ag-1: inactive; GalR3 antag: inactive

What do the screens show for `Brc1ccc(-c2cn3ccccc3n2)s1`?
GASC-1 inh: inactive; NR2E3 ag-1: inactive; NR2E3 ag-2: inactive; 697 NFkB inh: inactive; Jurkat NFkB inh: inactive; GalR3 antag: inactive; Jurkat NFkB conf: inactive

How did O=C(NCCC1=CCCCC1)NC12CC3CC(CC(C3)C1)C2 do in these assays?
GASC-1 inh: inactive; NR2E3 ag-1: inactive; NR2E3 ag-2: inactive; 697 NFkB inh: inactive; Jurkat NFkB inh: inactive; GalR3 antag: inactive; Jurkat NFkB conf: inactive

Results for Cc1ccc(C)c(CSc2nc3[nH]ncc3c(=O)[nH]2)c1 ?
GASC-1 inh: inactive; NR2E3 ag-1: inactive; NR2E3 ag-2: inactive; 697 NFkB inh: inactive; Jurkat NFkB inh: 66; GalR3 antag: inactive; Jurkat NFkB conf: inactive

What do the screens show for `Cc1ccc(-c2nnc(SCc3ccccc3F)o2)cc1`?
GASC-1 inh: inactive; NR2E3 ag-1: inactive; NR2E3 ag-2: inactive; 697 NFkB inh: inactive; Jurkat NFkB inh: inactive; GalR3 antag: inactive; Jurkat NFkB conf: inactive

Results for NC(=O)CSc1nc(C2CC2)nc2sc3c(c12)CCCC3 ?
GASC-1 inh: inactive; NR2E3 ag-1: inactive; NR2E3 ag-2: inactive; 697 NFkB inh: inactive; Jurkat NFkB inh: inactive; GalR3 antag: inactive; Jurkat NFkB conf: inactive

How did COC(=O)c1cc2c(C)c(C)c3ccccn3c-2c1C(=O)OC do in these assays?
GASC-1 inh: inactive; NR2E3 ag-1: inactive; NR2E3 ag-2: inactive; 697 NFkB inh: inactive; Jurkat NFkB inh: inactive; GalR3 antag: inactive

What do the screens show for `O=C(/C=C/c1ccccn1)c1cc(Cl)cc(Cl)c1O`?
GASC-1 inh: inactive; NR2E3 ag-1: inactive; NR2E3 ag-2: inactive; 697 NFkB inh: inactive; Jurkat NFkB inh: 67; GalR3 antag: inactive; Jurkat NFkB conf: inactive

How did CCOC(=O)c1[nH]c(C)c(C(=O)OCC(=O)NC(C)c2ccc(F)cc2)c1C (stereo not drawn) do in these assays?
GASC-1 inh: inactive; NR2E3 ag-1: inactive; NR2E3 ag-2: inactive; 697 NFkB inh: inactive; Jurkat NFkB inh: 60; GalR3 antag: inactive; Jurkat NFkB conf: 51

What do the screens show for `COc1ccccc1N1CCN(C(=O)CCc2nnc3ccc(N4CCC(C)CC4)nn23)CC1`?
GASC-1 inh: inactive; NR2E3 ag-1: inactive; NR2E3 ag-2: inactive; 697 NFkB inh: inactive; Jurkat NFkB inh: inactive; GalR3 antag: inactive
